Data on two compounds can be found in BindingDB's records for doi:10.1016/j.ejmech.2008.02.028 (Institute of Chemical Technology, 2008).

Structures are written as SMILES.

The target in the test is Glutathione hydrolase 1 proenzyme (Homo sapiens, UniProt P19440). In words: Inhibition of gamma-glutamyltranspeptidase by colorimetric assay. The procedure, abridged: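 Colorimetric read-out at 405 nm by a standard procedure. IC50 is the […] giving 50% inhibition of enzyme activity. Values are the average of three independent experiments (n = 3).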
Sequence of Glutathione hydrolase 1 proenzyme (P19440 1-380 limits assumed): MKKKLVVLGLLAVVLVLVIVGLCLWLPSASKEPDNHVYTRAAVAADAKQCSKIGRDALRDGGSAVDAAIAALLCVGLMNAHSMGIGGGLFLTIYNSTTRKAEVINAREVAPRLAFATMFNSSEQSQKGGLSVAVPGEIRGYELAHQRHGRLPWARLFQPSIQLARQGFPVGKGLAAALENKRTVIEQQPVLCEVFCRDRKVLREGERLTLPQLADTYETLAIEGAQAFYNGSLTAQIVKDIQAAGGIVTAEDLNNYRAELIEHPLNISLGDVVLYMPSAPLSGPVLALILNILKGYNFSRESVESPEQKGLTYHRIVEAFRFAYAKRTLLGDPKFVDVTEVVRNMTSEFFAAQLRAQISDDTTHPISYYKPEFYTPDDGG
Sequence of Glutathione hydrolase 1 proenzyme (P19440 381-569 limits assumed): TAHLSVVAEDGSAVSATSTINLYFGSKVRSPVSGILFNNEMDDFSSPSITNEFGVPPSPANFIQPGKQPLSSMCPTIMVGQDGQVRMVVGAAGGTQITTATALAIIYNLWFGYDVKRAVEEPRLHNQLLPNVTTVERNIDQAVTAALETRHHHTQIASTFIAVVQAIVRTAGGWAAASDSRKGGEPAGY

For the compound `CNC(=O)C1=C(C)C2Sc3ccccc3N=C2C(C(=O)NC)C1c1ccc2c(c1)OCO2` (configuration not stated) [2-(1,3-Benzodioxol-5-yl)-N,N',4-trimethyl-2,10-dihydro-1H-phenothiazine-1,3-dicarboxamide], the half-inhibitory concentration (IC50) is > 30 µM.
Turning to `CNC(=O)C1=C(C)C2Sc3ccccc3N=C2C(C(=O)NC)C1c1ccccc1OC` (configuration not stated) [2-(2-Methoxyphenyl)-N,N',4-trimethyl-2,10-dihydro-1H-phenothiazine-1,3-dicarboxamide], the concentration for half-maximal inhibition (IC50) is > 30 µM.
